# Measured values from ChEMBL document CHEMBL1144427, “Synthesis and in vitro and in vivo antitumor activity of 2-phenylpyrroloquinolin-4-ones” (J Med Chem, 2005).
# Structures can show the parent of a compound that is named as a salt.
# What was measured:
# HepG2 = experiment: Cytotoxic activity against human tumor Hep G2 cell line; format: functional, cell-based
# Outline: (§1)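 DMEM with 10% heat-inactivated FBS and antibiotics used for culture. Cells plated at 10⁴/well; after 24 h, 72 h exposure to 0.01–100 µM (final) compound. Survival measured by MTT (4 h), SDS/HCl solubilisation for 18 h at 37 °C, absorbance at 550 nm. IC50 is the concentration giving 50% absorbance reduction versus untreated cells, from 6–8 wells across at least two experiments.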
# OVCAR-3 = experiment: Cytotoxic activity against human tumor Ovcar-3 cell line; format: functional, cell-based
# Outline: (§2)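 Cells kept in RPMI with 10% heat-inactivated FBS and penicillin/streptomycin. MTT assay: 10⁴ cells/well seeded, exposed after 24 h to compound at 0.01–100 µM final for 72 h. MTT was added for 4 h, then SDS/HCl for 18 h at 37 °C, and absorbance read at 550 nm. IC50 is the concentration halving absorbance versus untreated cells, from 6–8 wells in at least two independent experiments.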
# [1] = Cytotoxic activity against human tumor C8305 cell line; format: functional, cell-based; outline: as §2
# A 172 = experiment: Cytotoxic activity against human tumor A-172 cell line; format: functional, cell-based; outline: as §2
# HT-29 = experiment: Cytotoxic activity against human tumor HT-29 cell line; format: functional, cell-based; outline: as §1
# [2] = Cytotoxic activity against human tumor SW 13 cell line; format: functional, cell-based
# Outline: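 Maintained in Leibovitz medium with 10% FBS and penicillin/streptomycin. Colorimetric MTT assay: 10⁴ cells/well, compound at 0.01–100 µM final from 24 h after seeding, for 72 h. MTT for 4 h, then SDS in 0.01 N HCl for 18 h at 37 °C, absorbance at 550 nm. IC50 is the concentration halving absorbance versus control, from 6–8 wells in at least two independent runs.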
# [3] = Cytotoxic activity against human tumor NCI-H295 cell line; format: functional, cell-based
# Outline: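 Grown in RPMI with 2% FBS, insulin-transferrin-selenium and penicillin/streptomycin. MTT read-out: 10⁴ cells/well, compound 0.01–100 µM final added after 24 h, 72 h exposure. MTT for 4 h, solubilised in SDS/HCl for 18 h at 37 °C, absorbance at 550 nm. IC50 is the concentration cutting absorbance 50% versus control, from 6–8 replicate wells over two or more independent experiments.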
# [4] = Cytotoxic activity against human tumor PT45 cell line; format: functional, cell-based; settings: PT-45; outline: as §2
# [5] = Cytotoxic activity against human tumor PLC/PRF/5 cell line; format: functional; outline: as §1
# [6] = Cytotoxic activity against human tumor Aro cell line; format: functional, cell-based; outline: as §1
# MCF7 = experiment: Cytotoxic activity against human tumor MCF-7 cell line; format: functional, cell-based; outline: as §1
# [7] = Cytotoxic activity against human tumor Hep 3B cell line; format: functional; settings: Hep3B; outline: as §1
# [8] = Cytotoxic activity against human tumor Mia Paca 2 cell line; format: functional, cell-based; outline: as §2
# IGROV-1 = experiment: Cytotoxic activity against human tumor Igrov-1 cell line; format: functional, cell-based; outline: as §2
Compound,"IC50 (HepG2; Homo sapiens, HepG2)","IC50 (OVCAR-3; Homo sapiens, OVCAR-3)","IC50 ([1]; Homo sapiens, C8305)",IC50 (A 172),IC50 (HT-29),"IC50 ([2]; Homo sapiens, SW13)","IC50 ([3]; Homo sapiens, NCI-H295)",IC50 [4],"IC50 ([5]; Homo sapiens, PLC-PRF-5)","IC50 ([6]; Homo sapiens, ARO)","IC50 (MCF7; Homo sapiens, MCF7)",IC50 [7],IC50 [8],"IC50 (IGROV-1; Homo sapiens, IGROV-1)",also measured
Cc1cc(O)c2ccc3[nH]ccc3c2n1,> 100 µM,> 100 µM,> 100 µM,> 100 µM,> 100 µM,> 100 µM,> 100 µM,> 100 µM,> 100 µM,> 100 µM,> 100 µM,> 100 µM,> 100 µM,> 100 µM,–
Oc1cc(-c2ccccc2)nc2c1ccc1[nH]ccc12,4 µM,2 µM,10 µM,100 µM,60 µM,3 µM,8 µM,100 µM,8 µM,8 µM,4 µM,4 µM,4 µM,5 µM,–
Oc1ccnc2c1ccc1[nH]ccc12,> 100 µM,> 100 µM,> 100 µM,> 100 µM,> 100 µM,> 100 µM,> 100 µM,> 100 µM,> 100 µM,> 100 µM,> 100 µM,> 100 µM,> 100 µM,> 100 µM,–
Nc1cccc(-c2cc(O)c3ccc4[nH]ccc4c3n2)c1 [listing 1 of 2 here],–,–,–,–,–,–,–,–,–,–,–,–,–,–,IC50 (HepG2; hepg2): > 100 µM; IC50 (OVCAR-3; ovcar-3): > 100 µM; IC50 ([1]; c8305): > 100 µM; IC50 ([2]; sw 13): > 100 µM; IC50 ([3]; nci-h295): > 100 µM; IC50 [5]: > 100 µM; IC50 ([6]; aro): > 100 µM; IC50 (MCF7; mcf7): > 100 µM; IC50 (IGROV-1; igrov-1): > 100 µM
COc1cccc(-c2cc(O)c3ccc4[nH]ccc4c3n2)c1,2 µM,1 µM,10 µM,> 100 µM,50 µM,0.7 µM,3 µM,100 µM,7 µM,4 µM,1 µM,2 µM,5 µM,3 µM,–
Nc1cccc(-c2cc(O)c3ccc4[nH]ccc4c3n2)c1 [listing 2 of 2 here],50 µM,–,80 µM,> 100 µM,> 100 µM,–,50 µM,> 100 µM,50 µM,70 µM,50 µM,> 100 µM,> 100 µM,–,IC50 (OVCAR-3; ovcar-3): 30 µM; IC50 ([2]; sw 13): 10 µM; IC50 (IGROV-1; igrov-1): 30 µM
Cn1ccc2c3nc(-c4ccccc4)cc(O)c3ccc21,1 µM,2 µM,10 µM,> 100 µM,50 µM,0.9 µM,2 µM,100 µM,7 µM,5 µM,4 µM,1 µM,8 µM,3 µM,–
Oc1cc(-c2cccs2)nc2c1ccc1[nH]ccc12,10 µM,20 µM,100 µM,> 100 µM,> 100 µM,50 µM,40 µM,100 µM,80 µM,80 µM,30 µM,50 µM,> 100 µM,15 µM,–
O=[N+]([O-])c1cccc(-c2cc(O)c3ccc4[nH]ccc4c3n2)c1,> 100 µM,50 µM,> 100 µM,> 100 µM,> 100 µM,60 µM,60 µM,> 100 µM,> 100 µM,80 µM,70 µM,50 µM,> 100 µM,80 µM,–
O=[N+]([O-])c1ccc(-c2cc(O)c3ccc4[nH]ccc4c3n2)cc1,100 µM,50 µM,> 100 µM,> 100 µM,> 100 µM,50 µM,80 µM,> 100 µM,> 100 µM,> 100 µM,60 µM,30 µM,> 100 µM,60 µM,–
CC[C@]1(O)C[C@H]2CN(CCc3c([nH]c4ccccc34)[C@@](C(=O)OC)(c3cc4c(cc3OC)N(C=O)[C@H]3[C@@](O)(C(=O)OC)[C@H](OC(C)=O)[C@]5(CC)C=CCN6CC[C@]43[C@@H]65)C2)C1 [VINCRISTINE SULFATE],0.1 µM,0.01 µM,0.1 µM,> 100 µM,0.1 µM,0.001 µM,0.1 µM,0.1 µM,0.1 µM,< 0.0001 µM,0.01 µM,0.1 µM,0.01 µM,0.01 µM,–
